Assay results reported in ChEMBL document CHEMBL1136094, “Novel, potent and selective cyclin D1/CDK4 inhibitors: indolo[6,7-a]pyrrolo[3,4-c]carbazoles” (Bioorg Med Chem Lett, 2003).

Tests used:
[1] = target: Protein kinase C theta type (Homo sapiens) (UniProt Q04759); assay: Inhibition of Protein kinase C theta at 100 nM; parameters: scale not given: the % may be the effect or the level left
Summary of the method: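 Panel of 39 kinases, each tested at 100 and 500 nM inhibitor. […] Activity is expressed as % of control and is the mean of duplicate assays.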

NCI-H460 = assay: In vitro antiproliferative activity against human carcinoma cell line H460 (lung); type: functional, cell-based

Chain of Protein kinase C theta type (Homo sapiens) (Q04759 whole entry, looked up): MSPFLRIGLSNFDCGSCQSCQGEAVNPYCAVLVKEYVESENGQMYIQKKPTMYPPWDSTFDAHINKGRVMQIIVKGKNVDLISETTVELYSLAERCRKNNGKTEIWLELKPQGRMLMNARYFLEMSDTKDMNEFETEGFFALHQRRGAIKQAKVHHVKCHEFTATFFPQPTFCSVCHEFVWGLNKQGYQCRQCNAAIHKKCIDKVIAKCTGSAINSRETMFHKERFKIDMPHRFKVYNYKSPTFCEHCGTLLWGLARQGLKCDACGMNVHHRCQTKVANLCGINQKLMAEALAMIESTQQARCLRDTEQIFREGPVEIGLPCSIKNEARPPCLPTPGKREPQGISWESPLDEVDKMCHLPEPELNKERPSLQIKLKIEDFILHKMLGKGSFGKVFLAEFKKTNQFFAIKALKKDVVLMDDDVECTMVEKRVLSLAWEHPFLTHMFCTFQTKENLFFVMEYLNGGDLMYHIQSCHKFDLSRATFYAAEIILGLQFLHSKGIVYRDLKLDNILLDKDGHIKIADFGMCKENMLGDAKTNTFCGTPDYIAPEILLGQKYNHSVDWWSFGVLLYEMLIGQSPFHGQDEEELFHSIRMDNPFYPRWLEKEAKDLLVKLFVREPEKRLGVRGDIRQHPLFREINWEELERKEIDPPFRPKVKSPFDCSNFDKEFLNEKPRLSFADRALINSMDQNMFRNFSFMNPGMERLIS

Control [1]: 82% | IC50 (NCI-H460): 1670 nM
Structure (SMILES): Cn1ccc2ccc3c4[nH]c5c(CCCN[C@H]6CC[C@H](O)CC6)cccc5c4c4c(c3c21)C(=O)NC4=O
